ChEMBL document CHEMBL1123437, “Isozyme-specific enzyme inhibitors. 12. C- and N-methylmethionines as substrates and inhibitors of methionine adenosyltransferases of normal and hepatoma rat tissues” (J Med Chem, 1986)
Where “and” joins values, the source holds several entries; their conditions need not be identical. Equal entries are not always repeated.

Key:
[1] = biological target: T1, S-adenosylmethionine synthetase (MAT 1 and MAT 2) (Rattus norvegicus) (UniProt P13444+P18298); experiment: Compound (3 mM) was tested for the inhibition of conversion of [14C]methionine to [14C]-AdoMet by M-T (hepatoma tissue) of rat methionine adenosyltransferase; type: protein assay
How it was run: (§1)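 Radiometric [14C]Met→[14C]AdoMet assay with partially purified rat MAT (M-2 from kidney, 8.6 × 10^-6 units; M-T from Novikoff hepatoma, 7.9 × 10^-6 units). Derivative at 3 mM, 2 mM MgATP, pH 8.2 Tris/KCl/MgCl2/DTT buffer, 37 °C, 10 min. Acid-stopped; supernatant counted on phosphocellulose discs. No-ATP incubations served as controls.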

[2] = biological target: S-adenosylmethionine synthase isoform type-2 (Rattus norvegicus) (UniProt P18298); experiment: Compound (3 mM) was tested for the inhibition of conversion of [14C]methionine to [14C]AdoMet by rat Methionine adenosyltransferase II; how it was run: as §1
Target sequence in this assay (P18298 whole entry, canonical isoform): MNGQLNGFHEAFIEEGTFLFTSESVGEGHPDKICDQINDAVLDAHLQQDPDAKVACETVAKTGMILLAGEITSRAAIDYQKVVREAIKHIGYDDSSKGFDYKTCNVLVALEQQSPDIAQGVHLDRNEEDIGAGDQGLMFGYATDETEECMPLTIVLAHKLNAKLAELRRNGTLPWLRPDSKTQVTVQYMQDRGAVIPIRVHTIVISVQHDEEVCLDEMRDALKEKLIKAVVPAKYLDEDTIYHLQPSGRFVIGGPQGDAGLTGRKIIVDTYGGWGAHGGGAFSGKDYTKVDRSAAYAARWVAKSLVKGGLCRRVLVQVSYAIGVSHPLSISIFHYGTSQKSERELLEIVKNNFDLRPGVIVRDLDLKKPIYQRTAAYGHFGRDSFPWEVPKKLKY

[3] = biological target: T1, S-adenosylmethionine synthetase (MAT 1 and MAT 2) (Rattus norvegicus); experiment: Substrate activity as rate of conversion of [C14]-ATP to [C14]-Adomet in relation to KM value of methionine with M-T of rat methionine adenosyltransferase; type: protein assay
How it was run: (§2)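 Kinetics with 0.4 mM [14C]ATP and 1.72 × 10^-6 units M-2 (kidney) or 1.58 × 10^-6 units M-T (hepatoma), 60 min, 37 °C, pH 8.2. Product resolved by paper electrophoresis and counted. KM and Vmax from linear double-reciprocal plots. Vmax expressed relative to L-Met = 100; reported as the relative Vmax/KM ratio.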

[4] = biological target: S-adenosylmethionine synthase isoform type-2 (Rattus norvegicus) (UniProt P18298); experiment: Substrate activity of compound (4 mM) measured as the rate of conversion of [C14]-ATP to [C14]-Adomet in relation to KM value of methionine with rat Methionine adenosyltransferase II; how it was run: as §2
Target sequence in this assay (P18298 whole entry, canonical isoform): as above

[5] = Ratio of Vmax of normal tissue (M-T) form of rat methionine Adenosyltransferase to that of KM of normal tissue(M-T)form of rat methionine Adenosyltransferase; how it was run: as §2
[6] = biological target: T1, S-adenosylmethionine synthetase (MAT 1 and MAT 2) (Rattus norvegicus); experiment: Substrate level that produces half the maximal velocity(M-T) of rat methionine adenosyltransferase; type: protein assay
How it was run: (§3)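 KM from linear double-reciprocal plots of velocity vs derivative concentration. Conditions: 0.4 mM [14C]ATP, 1.72 × 10^-6 units M-2 (rat kidney) or 1.58 × 10^-6 units M-T (Novikoff hepatoma), 60 min, 37 °C, Tris pH 8.2 with KCl/MgCl2/DTT. [14C]AdoMet derivative separated by paper electrophoresis and counted.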

[7] = biological target: S-adenosylmethionine synthase isoform type-2 (Rattus norvegicus) (UniProt P18298); experiment: Substrate activity of compound (4 mM) measured as the rate of conversion of [C14]-ATP to [C14]-Adomet in relation to KM value of methionine rat Methionine adenosyltransferase II; how it was run: as §2
Target sequence in this assay (P18298 whole entry, canonical isoform): as above

[8] = Ratio of relative Vmax of normal tissue (M-2) form of rat methionine Adenosyltransferase to that of KM of normal tissue(M-2)form of rat methionine Adenosyltransferase; how it was run: as §2
[9] = biological target: T1, S-adenosylmethionine synthetase (MAT 1 and MAT 2) (Rattus norvegicus); experiment: Substrate level that produces half the maximal velocity(M-2) of rat methionine adenosyl transferase; type: protein assay; how it was run: as §3
[10] = biological target: T1, S-adenosylmethionine synthetase (MAT 1 and MAT 2) (Rattus norvegicus); experiment: […](M-T) of rat methionine adenosyl transferase; type: protein assay; how it was run: as §3
[11] = biological target: S-adenosylmethionine synthase isoform type-2 (Rattus norvegicus) (UniProt P18298); experiment: Substrate activity with normal tissue form of rat Methionine adenosyltransferase II
Target sequence in this assay (P18298 whole entry, looked up, canonical isoform): as the sequence (P18298 whole entry, canonical isoform) above

[12] = tested on: CSCC(C)C(N)C(=O)O; experiment: (§4) Substrate activity with rat Methionine adenosyltransferase II
[13] = tested on: CS[C@H](C)C[C@H](N)C(=O)O; experiment: as §4
[14] = tested on: CSCC[C@H](N)C(=O)O; experiment: as §4
[15] = tested on: CSC(C)C[C@@H](N)C(=O)O; experiment: as §4
[16] = biological target: T1, S-adenosylmethionine synthetase (MAT 1 and MAT 2) (Rattus norvegicus); experiment: Substrate level that produces half the maximal velocity(M-2) of rat methionine adenosyltransferase; type: protein assay; how it was run: as §3
[17] = tested on: CSCC(C)C(N)C(=O)O; experiment: (§5) Substrate activity with […] form of rat methionine Adenosyltransferase; type: protein assay
[18] = tested on: CSCC[C@H](N)C(=O)O; experiment: as §5; type: protein assay
[19] = tested on: CSC[C@@H](C)C(N)C(=O)O; experiment: (§6) Substrate activity with […] (M-T) form of rat methionine adenosyltransferase; type: protein assay
[20] = tested on: CSCC[C@](C)(N)C(=O)O; experiment: as §6; type: protein assay
[21] = biological target: T1, S-adenosylmethionine synthetase (MAT 1 and MAT 2) (Rattus norvegicus); experiment: Rate of conversion of [C14]-ATP to [C14]-Adomet in relation to KM value of methionine with methionine adenosyltransferase; type: protein assay; how it was run: as §2
[22] = biological target: S-adenosylmethionine synthase isoform type-2 (Rattus norvegicus) (UniProt P18298); experiment: as §4; conditions: concentration not given here
How it was run: (§7)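 Derivative at 4 mM with [14C]ATP and 1.6 × 10^-5 units rat MAT, 1 h at 37 °C. [14C]AdoMet derivative separated by paper electrophoresis (pH 5.0 acetate) and counted. Result given as cpm per 10 µL above a control lacking the derivative. At least twice control counts scored as substrate activity.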
Target sequence in this assay (P18298 whole entry, canonical isoform): as above

[23] = biological target: S-adenosylmethionine synthase isoform type-2 (Rattus norvegicus) (UniProt P18298); experiment: Rate of conversion of [C14]-ATP to [C14]-Adomet in relation to KM value of methionine with Methionine adenosyltransferase II; how it was run: as §2
Target sequence in this assay (P18298 whole entry, canonical isoform): as above

[24] = biological target: T1, S-adenosylmethionine synthetase (MAT 1 and MAT 2) (Rattus norvegicus); experiment: Substrate activity with […](M-Tform of rat methionine adenosyltransferase; type: protein assay; conditions: concentration not given here; how it was run: as §7
[25] = biological target: T1, S-adenosylmethionine synthetase (MAT 1 and MAT 2) (Rattus norvegicus); experiment: Compound (3 mM) was tested for the inhibition of conversion of [14C]methionine to [14C]AdoMet by M-T (hepatoma tissue) of methionine adenosyltransferase; type: protein assay; how it was run: as §1
[26] = biological target: S-adenosylmethionine synthase isoform type-2 (Rattus norvegicus) (UniProt P18298); experiment: Compound (3 mM) was tested for the inhibition of conversion of [14C]methionine to [14C]AdoMet by M-2 (normal tissue) of rat methionine Adenosyltransferase; how it was run: as §1
Target sequence in this assay (P18298 whole entry, canonical isoform): as above

[27] = biological target: S-adenosylmethionine synthase isoform type-2 (Rattus norvegicus) (UniProt P18298); experiment: Substrate activity of compound (4 mM) measured as the rate of conversion of [C14]-ATP to [C14]-Adomet in relation to KM value of methionine of rat Methionine adenosyltransferase II; how it was run: as §2
[28] = biological target: T1, S-adenosylmethionine synthetase (MAT 1 and MAT 2) (Rattus norvegicus); experiment: Substrate activity of compound (4 mM) measured as the rate of conversion of [C14]-ATP to [C14]-Adomet in relation to KM value of methionine with M-T of rat MAT; type: protein assay; how it was run: as §2
[29] = biological target: T1, S-adenosylmethionine synthetase (MAT 1 and MAT 2) (Rattus norvegicus); experiment: Compound (3 mM) was tested for the inhibition of conversion of [14C]methionine to [14C]-AdoMet by M-T (hepatoma tissue) of rat methionine Adenosyltransferase; type: protein assay; how it was run: as §1

S-adenosylmethionine synthase isoform type-2 (Rattus norvegicus), P18298, sequence (P18298 whole entry, canonical isoform): as above
S-adenosylmethionine synthetase (MAT 1 and MAT 2) (Rattus norvegicus) (from UniProt P13444+P18298), sequence (P18298 whole entry, looked up): as the sequence (P18298 whole entry, canonical isoform) above
S-adenosylmethionine synthetase (MAT 1 and MAT 2) (Rattus norvegicus) (from UniProt P13444+P18298), sequence (P13444 whole entry, looked up): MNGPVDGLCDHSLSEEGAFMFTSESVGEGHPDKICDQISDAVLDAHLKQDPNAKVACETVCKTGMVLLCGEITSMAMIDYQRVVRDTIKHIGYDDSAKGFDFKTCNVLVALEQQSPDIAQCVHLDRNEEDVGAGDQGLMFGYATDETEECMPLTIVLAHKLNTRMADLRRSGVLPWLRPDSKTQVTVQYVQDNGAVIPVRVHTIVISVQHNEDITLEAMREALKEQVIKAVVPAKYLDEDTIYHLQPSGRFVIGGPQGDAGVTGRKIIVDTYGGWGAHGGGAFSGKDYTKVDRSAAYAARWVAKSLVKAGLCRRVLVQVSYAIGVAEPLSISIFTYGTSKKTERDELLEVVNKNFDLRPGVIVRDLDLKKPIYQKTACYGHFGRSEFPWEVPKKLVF

Q: Which inhibition [1] does the source give for `CSC[C@@H](C)[C@H](N)C(=O)O` here?
A: 6.6%

Q: And the inhibition [2]?
A: 17%

Q: And the Substrate activity [3]?
A: 191 c.p.m.

Q: What about the Substrate activity [4] of the same compound?
A: -10 c.p.m.

Q: What does the source list for `CN[C@@H](CCSC)C(=O)O`?
A: inhibition [1]: 0%; inhibition [2]: 2.9%; Substrate activity [3]: 36 c.p.m.; Substrate activity [4]: -9 c.p.m.

Q: With `CSCC[C@](C)(N)C(=O)O` as the compound, how does the Ratio [5] read?
A: 1.3

Q: And the inhibition [1]?
A: 11%

Q: And the inhibition [2]?
A: 15%

Q: And the Relative Vmax [6]?
A: 27

Q: And the Substrate activity [3]?
A: 241 c.p.m.

Q: And the Substrate activity [7]?
A: 49 c.p.m.

Q: Which results are given for `CSC[C@@H](C)[C@@H](N)C(=O)O`?
A: Ratio [8]: 0.9; Relative Vmax [9]: 26; inhibition [1]: 15%; inhibition [2]: 21%; Substrate activity [3]: 381 c.p.m.; Substrate activity [4]: 333 c.p.m.

Q: For `CSCC[C@H](N)C(=O)O`, which Ratio [8] is on record?
A: 20000

Q: And the Ratio [5]?
A: 6400

Q: And the Relative Vmax [10]?
A: 100

Q: What does the source list for “S-adenosylmethionine synthase isoform type-2 (Rattus norvegicus), P18298”?
A: Km [11]: 29 mM; Km [12]: 6.1 mM; Km [13]: 14 mM; Km [14]: 0.005 mM; Km [15]: 10 mM

Q: With `CS[C@H](C)C[C@H](N)C(=O)O` as the compound, how does the Ratio [8] read?
A: 1.9

Q: And the inhibition [1]?
A: 15%

Q: What about the inhibition [2] of the same compound?
A: 24%

Q: And the Relative Vmax [16]?
A: 27

Q: What about the Substrate activity [3] of the same compound?
A: 731 c.p.m.

Q: What about the Substrate activity [4] of the same compound?
A: 506 c.p.m.

Q: For “S-adenosylmethionine synthetase (MAT 1 and MAT 2) (Rattus norvegicus) (from UniProt P13444+P18298)”, which Km [17] is on record?
A: 1.4 mM

Q: And the Km [18]?
A: 0.0156 mM

Q: What about the Km [19] of the same compound?
A: 20 mM

Q: And the Km [20]?
A: 21 mM

Q: Which Substrate activity [21] does the source give for `CNCCC(N)C(=O)O` (stereo not drawn) here?
A: 33 cpm

Q: What about the inhibition [22] of the same compound?
A: 6.6%

Q: What about the Substrate activity [23] of the same compound?
A: 37 cpm

Q: And the inhibition [24]?
A: 0%

Q: With `CCCCN[C@@H](CCSC)C(=O)O` as the compound, how does the inhibition [25] read?
A: 0%

Q: And the inhibition [2]?
A: 0%

Q: And the Substrate activity [3]?
A: 13 c.p.m.

Q: What about the Substrate activity [4] of the same compound?
A: -15 c.p.m.

Q: Which inhibition [1] does the source give for `CS[C@@H](C)C[C@@H](N)C(=O)O` here?
A: 14%

Q: What about the inhibition [26] of the same compound?
A: 9.7%

Q: And the Substrate activity [3]?
A: 173 c.p.m.

Q: What about the Substrate activity [4] of the same compound?
A: 30 c.p.m.

Q: Which Ratio [8] does the source give for `CSC(C)C[C@@H](N)C(=O)O` (stereo partly drawn) here?
A: 2.6

Q: And the inhibition [1]?
A: 24%

Q: What about the inhibition [2] of the same compound?
A: 29%

Q: And the Relative Vmax [16]?
A: 26

Q: And the Substrate activity [3]?
A: 272 c.p.m.

Q: What about the Substrate activity [4] of the same compound?
A: 624 c.p.m.

Q: With `CSC[C@@H](C)C(N)C(=O)O` (stereo partly drawn) as the compound, how does the Ratio [5] read?
A: 1.8

Q: And the Substrate activity [27]?
A: 38 c.p.m.

Q: And the inhibition [1]?
A: 8.7%

Q: What about the inhibition [2] of the same compound?
A: 15%

Q: What about the Relative Vmax [6] of the same compound?
A: 37

Q: And the Substrate activity [3]?
A: 348 c.p.m.

Q: For `CSCC(C)C(N)C(=O)O` (stereo not drawn), which Ratio [8] is on record?
A: 4.4

Q: What about the Substrate activity [28] of the same compound?
A: 701 c.p.m.

Q: What about the Ratio [5] of the same compound?
A: 8.6

Q: What about the inhibition [26] of the same compound?
A: 68%

Q: And the Relative Vmax [10]?
A: 27 and 12

Q: And the inhibition [29]?
A: 65%

Q: What about the Substrate activity [4] of the same compound?
A: 838 c.p.m.

Q: With `CSCC[C@@](C)(N)C(=O)O` as the compound, how does the inhibition [25] read?
A: 3.7%

Q: What about the inhibition [26] of the same compound?
A: 4.8%

Q: And the Substrate activity [3]?
A: 40 c.p.m.

Q: And the Substrate activity [4]?
A: 41 c.p.m.
